High-throughput results: PubChem BioAssay, several laboratories
SR-BI DiI inh: mouse SR-BI HDL lipid transfer inhibition. Q61009. ldlA[mSR-BI] CHO cells, DiI-HDL uptake fluorescence, 3 h. inhibition, % at 12.5 µM. 0.96% of 320,000 active. AID 488896;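 active = mean replicate inhibition of at least 70% and a set share of replicates each scoring 70 or more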;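 note: 0% = median of neutral control wells and 100% = median of positive control wells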
Target sequence (Q61009 whole entry, looked up): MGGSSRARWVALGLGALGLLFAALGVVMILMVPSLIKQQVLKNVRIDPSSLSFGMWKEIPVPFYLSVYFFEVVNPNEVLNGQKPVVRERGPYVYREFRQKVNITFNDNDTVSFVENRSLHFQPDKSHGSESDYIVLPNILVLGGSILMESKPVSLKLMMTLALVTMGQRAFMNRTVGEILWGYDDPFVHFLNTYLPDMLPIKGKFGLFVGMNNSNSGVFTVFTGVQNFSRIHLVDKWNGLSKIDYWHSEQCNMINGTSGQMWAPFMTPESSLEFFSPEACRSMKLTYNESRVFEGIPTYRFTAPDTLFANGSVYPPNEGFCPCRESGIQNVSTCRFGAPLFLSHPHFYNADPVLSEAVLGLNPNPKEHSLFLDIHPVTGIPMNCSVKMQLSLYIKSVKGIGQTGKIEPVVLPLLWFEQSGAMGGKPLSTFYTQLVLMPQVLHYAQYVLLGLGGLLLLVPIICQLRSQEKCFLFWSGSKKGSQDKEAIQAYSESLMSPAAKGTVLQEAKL
CR mimetic SO: caloric restriction mimetics inhibiting age-related superoxide in yeast | 0.18% of 330,000 active | superoxide response (% of plate mean), % at 10 µM | AID 2690 | S. cerevisiae aged cells, superoxide DHE fluorescence; active compounds read low;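 active = superoxide response under a set limit, about three screen SD below normal, cut at about 65% in these data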;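 note: yeast aged for seven days with compound at 30 °C before DHE staining; 100% = average MFI of all compound-treated wells on the plate with controls excluded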
AHR act: human AHR activation. AHR-responsive luciferase reporter cells, luminescence. P35869. AID 2796. activation, % at 5 µM. 2.5% of 320,000 active; in the data active = activation above about 47%;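 note: 0% = vehicle wells and 100% = reference agonist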
SR-BI uptake up: activators of SR-BI mediated HDL lipid uptake; AID 504775; 0.096% of 320,000 active; CHO ldlA[mSR-BI] cells, DiI-HDL uptake fluorescence, 3 h; 100 = double the neutral-control signal; activation, % at 12.5 µM;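 active = mean replicate activation of at least 60% and every replicate at or above 60%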;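 note: 0% = median plate neutral-control signal and 100% = twice that signal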
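material = CHO ldlA[mSR-BI] cells | medium = Ham's F12 with 0.5% BSA, HEPES 25 mM, pH 7.4 | reagent = fluorescent DiI-HDL, 10 µg/mL final | compound dosing = single-point compound dose | incubation = 3 h, 37 °C | measured by = bottom-read fluorescence, 550/595 nm | measure = HDL uptake via cellular fluorescence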
Hep lipid drop: modulators of hepatic lipid droplet formation | AML12 mouse hepatocytes, oleate lipid droplets, BODIPY imaging | inhibition, % at 6.5 µM | 0.4% of 240,000 active;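 active = lipid droplet intensity inhibited by at least 50%, with more than 500 cells counted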
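Material: mouse AML12 hepatocyte cell line, fixed after treatment; Timing: compound with oleate, overnight; Technique: high-content imaging of BODIPY-stained droplets and DAPI nuclei; Probe or stimulus: oleate, 100 µM final; Dosing: compound at 6.5 µM only.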
SMARCA2 act: increases SMARCA2 function in MMTV reporter cells; MG213 cells, MMTV-luciferase reporter, dexamethasone, overnight; activation, % at 9.1 µM; 1% of 370,000 active; AID 652017; in the data active = activation above about 7.8%;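 note: 0% = vehicle wells and 100% = reference activator wells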
CR mimetic CP: yeast aging superoxide inhibition, cherry pick confirmation; shares compounds with CR mimetic SO; S. cerevisiae aging, superoxide DHE fluorescence; active compounds read low; superoxide response (% of plate), % at 10 µM; 1% of 850 active; AID 434994;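 active = superoxide signal below 65% of the plate average of sample wells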;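 note: cells aged with compound for 7 days at 30 degrees C before staining; 100% equals mean DHE fluorescence of all compound wells on the plate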
DHE counter: compound alters DHE oxidation or fluorescence in yeast. shares compounds with CR mimetic SO. S. cerevisiae BY4741, flow cytometry; active compounds read low. fluorescence response, % at 10 µM. 850 tested, under 10 active;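 active = fluorescence response below 15%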;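 note: percent of the mean fluorescence averaged over all compound wells on the plate; lower means stronger quenching of DHE signal or ROS scavenging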
An asterisk follows results filed as active; . = no result given. Only some compounds are listed: those with a hit (about 4.3% of all), similar ones and a draw of the others.

SMILES	SR-BI DiI inh	CR mimetic SO	AHR act	SR-BI uptake up	Hep lipid drop	SMARCA2 act	CR mimetic CP	DHE counter
Cc1cc2c(n1-c1ccc(Cl)cc1)CC(C)(C)CC2=O	8.6	110.7	-2.1	-8.6	2.5	0.0	.	.
CCOC1=C2[C@H](c3ccccc3)N(S(=O)(=O)c3ccc(C)cc3)[C@H](C(C)C)[C@H]2C(C#N)(C#N)C(C#N)(C#N)C1	.	.	.	.	.	-2.9	.	.
CC(=O)c1ccc(NS(=O)(=O)c2ccccc2)cc1	-20.1	104.4	0.5	20.1	12.6	-2.5	94.1	86.2
COC(=O)C1C(=O)C=C(Nc2ccc(F)cc2)CC1c1ccc(OC)cc1 (configuration not stated)	-2.1	65.4*	4.6	2.1	-7.1	1.0	113.3	105.4
CC1CC(C)CN(CCCNC(=O)c2ccc3nc(N4CCCCC4)sc3c2)C1 (configuration not stated)	22.5	102.7	12.6	-22.5	0.4	5.1	.	.
Cc1nc2ccc(NC(=O)c3nn(CC(C)C)c(=O)c4ccccc34)cc2s1	7.2	56.5*	5.4	-7.2	7.4	-1.5	114.3	121.7
O=C(N[C@@H](Cc1cccnc1)C(=O)N1CCC[C@H]1C(=O)NCCc1ccccc1Cl)C1CC1	.	.	.	.	.	-4.8	.	.
COC(=O)c1ccccc1-c1ccc(/C=N/NC(=O)c2cc3ccccc3o2)o1	12.1	89.0	6.5	-12.1	41.7	1.8	.	.
O=C(NN=Cc1ccc(OC(F)F)cc1)c1ccc(NS(=O)(=O)c2cccs2)cc1	63.8	112.8	4.1	-63.8	.	0.2	.	.
CN1CCN(NC(=O)c2ccc(Cl)c([N+](=O)[O-])c2)CC1	-0.2	108.3	6.6	0.2	4.0	2.2	.	.
CCCCCCCCN1CN2Cc3ccc(C)cc3C2CS1(=O)=O (configuration not stated)	.	.	.	.	.	-1.2	.	.
O=C(NCC1COCCO1)C1CCN(S(=O)(=O)c2cccc3ccccc23)CC1 (configuration not stated)	.	.	.	.	.	-3.0	.	.
CCOC(=O)C1C2C=CC3(CN(C4CCCC4)C(=O)C13)O2 (configuration not stated)	-13.6	92.6	2.0	13.6	5.4	-3.1	.	.
COc1ccc(CN2CCN(Cc3ccc(Br)cc3)CC2)c(OC)c1OC	-0.3	45.9*	0.3	0.3	-9.5	-5.4	93.8	89.0
C#CCN1CC(N(C)CCOC(=O)c2ccc(OC)c(OC)c2)CS1(=O)=O (configuration not stated)	.	.	.	.	.	-5.7	.	.
O=C(NC(=S)Nc1ccc(Cc2ccncc2)cc1)c1ccccc1Cl	-23.0	80.0	-1.0	23.0	2.2	-1.4	.	.
O=C(O)COc1ccc(/C=N/NC(=O)c2cn(-c3ccccc3)nc2-c2ccccc2)cc1	-7.6	109.3	2.9	7.6	5.3	-2.1	.	.
CCC1(c2ccc(F)cc2)NC(=O)N(CC(=O)Nc2cccnc2Cl)C1=O (configuration not stated)	-5.2	63.8*	0.8	5.2	.	0.2	117.2	100.9
NS(=O)(=O)c1ccc(CCNC(=O)CNC(=O)COc2ccccc2)cc1	-31.1	55.3*	2.1	31.1	.	-1.1	97.8	89.5
CCCCNS(=O)(=O)CC1NCCc2ccccc21 (configuration not stated)	.	.	.	.	.	-1.9	.	.
COc1ccc(CNC(=O)CNC(=O)c2ccc(C(C)(C)C)cc2)cc1OC	16.1	62.0*	4.6	-16.1	-3.5	2.4	104.3	88.9
COc1ccc2nc3ccccc3nc2c1N	17.3	48.6*	23.3	-17.3	2.4	3.9	57.1*	94.5
CC(=O)C1(C(=O)N2CCOCC2)CC(c2ccccc2C(F)(F)F)=NO1 (configuration not stated)	.	.	.	.	.	0.0	.	.
O=C(/C=C/c1ccc(OC2CSC2)cc1)c1ccc(Cl)cc1	-37.1	62.9*	4.3	37.1	7.4	-2.9	99.3	86.3
CCc1ccc(NC(=O)CSc2nnc(-c3ccco3)o2)cc1	-16.5	65.0*	7.3	16.5	-11.3	-1.6	87.7	91.8
SMILES	SR-BI DiI inh	CR mimetic SO	AHR act	SR-BI uptake up	Hep lipid drop	SMARCA2 act	CR mimetic CP	DHE counter
O=C(CSc1nnc(Cc2cccs2)n1-c1ccccc1)Nc1ccccc1-c1ccccc1	.	.	.	.	.	-4.1	.	.
CN1C(=O)CCC(CCC(=O)O)(c2ccccc2O)C1=O (configuration not stated)	-2.1	63.4*	-0.5	2.1	.	1.6	103.2	105.8
O=C(N/N=C/c1cccc(F)c1)c1csc2c1CCCC2	21.3	101.9	3.3	-21.3	.	5.3	.	.
[O-][n+]1c2ccccc2[n+]([O-])c2cc(O)ccc21	-15.3	51.4*	27.2	15.3	.	1.9	60.9*	89.6
CCN=C1NC(c2ccc(F)cc2)C(C(=O)OC)=C(C)N1Cc1cccc(C(F)(F)F)c1 (configuration not stated)	.	.	.	.	.	-6.3	.	.
CC1CCCCN1S(=O)(=O)c1ccc(C(=O)Nc2nnc(-c3ccco3)o2)cc1 (configuration not stated)	-20.9	102.3	-1.1	20.9	-0.4	-3.1	99.0	91.1
CCCCCc1ccc(OCCCC[n+]2ccc(C)cc2)c(CCCCC)c1	-18.1	116.6	-0.8	18.1	-11.1	-10.0	84.8	96.0
CCCc1nc2ccccc2c(=O)n1/N=C/c1ccccc1O	41.5	102.5	-1.2	-41.5	.	-0.7	.	.
Nc1ccccc1N1CCN(C(=O)c2ccccc2)CC1	-19.1	97.6	-0.5	19.1	-5.8	3.0	99.7	113.1
CCC(C)c1ccc(C(C)NC(=S)NC2CCCCC2)cc1 (configuration not stated)	-10.6	50.4*	2.0	10.6	-5.3	1.3	83.6	90.4
CC1CCCCN1S(=O)(=O)c1ccc(C(=O)Nc2nnc(C3CC3)o2)cc1 (configuration not stated)	-4.3	90.8	0.0	4.3	4.6	2.0	97.0	101.6
CC(=O)Nc1ccc(Nc2nnc(-c3ccc(C)c(S(N)(=O)=O)c3)c3ccccc23)cc1	19.2	90.2	-0.7	-19.2	-0.1	-0.5	105.9	89.9
CC(=O)Nc1ccc(S(=O)(=O)N(C)c2ccccc2)cc1	-6.2	103.5	6.8	6.2	.	-2.4	107.9	90.3
CCN1CCc2nc(N)sc2C1	-27.4	65.3*	-3.3	27.4	-2.0	-4.8	112.4	109.3
O=C1C(Cl)=C(NCC2CCCO2)C(=O)N1c1cccc(Cl)c1Cl (configuration not stated)	10.9	116.8	0.2	-10.9	.	-0.8	.	.
COc1ccc(-c2noc(-c3cc(C)cc(C)c3)n2)cc1OC	8.7	97.5	3.8	-8.7	.	2.5	.	.
Cc1ccc(-c2nnc(Nc3ccc(C(N)=O)cc3)c3ccccc23)cc1S(=O)(=O)NCC1CCCO1 (configuration not stated)	23.0	95.1	3.6	-23.0	10.2	-1.8	112.3	100.4
Cc1ccc(-c2csc(NC(=O)c3ccc(F)cc3)c2C(=O)O)cc1	-6.4	64.5*	-3.2	6.4	-13.2	3.0	86.7	104.9
